The values below come from ChEMBL document CHEMBL1800010, “Design, synthesis, and pharmacological activity of nonallergenic pyrazolone-type antipyretic analgesics” (J Med Chem, 2010).

Molecules are shown by their SMILES. The source made the active and inactive calls.

A short description of data set [1]: Drug excretion in rat urine at 100 mg/kg, po measured after 24 hrs by HPLC analysis. Type of data set: ADME, organism-based. The arrangement: dose 100 mg/kg, route oral. The settings on record: read-out: Activity. The method, boiled down: (§1)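 Single oral dose of 100 mg/kg to rats, with urine collected for 24 h. 1 mL urine was incubated with β-glucuronidase/sulphatase and Na2S2O5 in 0.1 M acetate, pH 4.5, at 37 °C for 24 h. Phenacetin internal standard added, then chloroform/methanol 9:1 extraction. Analyzed by C18 HPLC (acetate pH 6.6/acetonitrile 85:15, 254 nm) against authentic standards. Mean ± SEM, n=4.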

Data set [2] deals with Liver microsomes. Nature of the data set: Metabolic stability in rat liver microsomes assessed as norantipyrine formation per mg of protein after 20 mins by HPLC analysis. It counts as ADME, Microsome. The method, boiled down:
(§2)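 Rat liver microsomes prepared by 9000g then 105000g centrifugation in 1.15% KCl, protein by Lowry. Incubation: 2 μmol substrate, 10 μmol NADPH, Na2S2O5 and microsomes (2-2.5 mg protein) in 2 mL 0.1 M K/Na phosphate, pH 7.4, 37 °C, 20 min. Stopped with TCA. Metabolites measured by C18 HPLC at 254 nm against authentic standards.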

Data set [3] has as its system Rattus norvegicus. Nature of the data set: Antipyretic activity against IL-1beta-induced hyperthermia in rat assessed as change in rectal temperature at 100 mg/kg, po measured after 2 hrs.
The species named for a further data set is Cavia porcellus. Put plainly: Antigenicity in guinea pig assessed as erythema in abdomen id measured after 24 hrs by skin reaction assay. Conditions: in vivo, other.
Data set [4] relates to Rattus norvegicus. Put plainly: Antinociceptive activity in rat assessed as suppression of carrageenan-induced nociception in right hind paw at 100 mg/kg, po measured after 1 hr. Type of data set: functional, organism-based. The arrangement: dose 100 mg/kg. Summed up:
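Randall–Selitto paw pressure test in rats. Hyperalgesia induced by intraplantar injection of 0.1 mL carrageenin (10 mg/mL) into the right hindpaw, with oral dosing immediately afterward. Pressure rose at 16 g/s to squeak or struggle, cutoff 250 g. Baseline was the mean of the last four stable of 6-8 readings. Results given as % of baseline threshold, mean ± SEM, n=4.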

Data set [5] deals with Liver microsomes. Nature of the data set: Metabolic stability in rat liver microsomes assessed as increase in […] products after 20 mins by HPLC analysis. Type of data set: ADME, Microsome. Summed up: as §2
In data set [6] the test system is Rattus norvegicus. Nature of the data set: Drug excretion in rat urine assessed as hydroxyantipyrine formation at 100 mg/kg, po measured after 24 hrs by HPLC analysis. Type of data set: ADME, organism-based. Conditions: in vivo. Details: dose 100 mg/kg, route oral. The method, boiled down:
as §1

Data set [7] relates to Rattus norvegicus. Put plainly: Drug excretion in rat urine assessed as norantipyrine formation at 100 mg/kg, po measured after 24 hrs by HPLC analysis. It counts as ADME, organism-based. Details: dose 100 mg/kg, route oral. The settings on record: in vivo. The method, boiled down:
as §1

The subject of data set [8] is Liver microsomes. Nature of the data set: Metabolic stability in rat liver microsomes assessed as hydroxymethylpyrine formation per mg of protein after 20 mins by HPLC analysis. It counts as ADME, Microsome. The method, boiled down:
as §2
Background: Microsomes from liver hold many membrane-bound enzymes, among them those of drug oxidation.

The test system of data set [9] is Liver microsomes. Nature of the data set: Metabolic stability in rat liver microsomes assessed as hydroxyantipyrine formation per mg of protein after 20 mins by HPLC analysis. Type of data set: ADME, Microsome. Summed up: as §2
The subject of data set [10] is Rattus norvegicus. Nature of the data set: Drug excretion in rat urine assessed as hydroxymethylpyrine formation at 100 mg/kg, po measured after 24 hrs by HPLC analysis. Details: dose 100 mg/kg, route oral. It counts as ADME, organism-based. Conditions: in vivo. The method, boiled down:
as §1

Data set [11] relates to Rattus norvegicus. Put plainly: Antipyretic activity against IL-1beta-induced hyperthermia in rat assessed as change in rectal temperature at 50 mg/kg, po measured after 2 hrs.
For data set [12], the system named is Rattus norvegicus. Put plainly: Drug excretion in rat urine assessed as norantipyrine formation at 100 mg/kg, po measured after 24 hrs by HPLC analysis. The settings on record: in vivo, BLD = below limit of detection.
The species named for data set [13] is Rattus norvegicus. Put plainly: Antipyretic activity against IL-1beta-induced hyperthermia in rat assessed as change in rectal temperature measured after 2 hrs. It counts as functional, organism-based. The method, boiled down: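 Rats fitted with a guide cannula into the lateral ventricle. Fever induced by icv IL-1β (200 units/rat) in PBS pH 7.5. Compound given orally immediately after IL-1β at 10-100 mg/kg. Rectal temperature read by thermoelectric probe at 7 cm depth, after 3 days of adaptation, at 2 h intervals. ΔT_rec = T − T₀. Mean ± SEM, four rats.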

The subject of data set [14] is Rattus norvegicus. Nature of the data set: Antinociceptive activity in rat assessed as suppression of carrageenan-induced nociception in right hind paw at 2 mg/kg, po measured after 1 hr. Type of data set: functional, organism-based. The arrangement: dose 2 mg/kg. The method, boiled down: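 Rat Randall-Selitto paw pressure test. Hyperalgesia induced by intraplantar injection of 0.1 mL carrageenin (10 mg/mL) into the right hindpaw. Drug given orally immediately after. Pressure applied at 16 g/s with a 250 g cutoff; threshold taken at squeaking/struggling. Baseline is the mean of the last four stable readings. Expressed as % of control threshold; mean ± SEM, n=4 rats.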

As for `Cc1cc(=O)n(-c2ccccc2)n1C` [ANTIPYRINE], in [1], the dose excreted at 24 h was determined as 2%. Besides, the Activity in the data set with Liver microsomes [2] is given as 27 nmol; in the data set listed under Cavia porcellus, “Toxic”; with Rattus norvegicus [6] it was 2%; in the data set with Rattus norvegicus [7], 2%; in the data set with Liver microsomes [8], 40 nmol; in the data set on Liver microsomes [9], 40 nmol. For the same molecule, the Activity in the data set on Rattus norvegicus [10] is 2%. Besides, the result with Rattus norvegicus [3] and in the data set with Rattus norvegicus [4] was Active. The Stability entry in the data set on Liver microsomes [5] was “Unstable”.

In the case of `Cc1cc(=O)n(-c2ccccc2)n1C(C)(C)C`, the result with Rattus norvegicus [11] and in the data set with Rattus norvegicus [4] was Active. The Activity result was “BLD” in the data set with Rattus norvegicus [12]; below 0.1 nmol in the data set on Liver microsomes [2]; “Non-toxic” in the data set filed under Cavia porcellus; “BLD” with Rattus norvegicus [7] (BLD = below limit of detection); “Dose-dependent effect” in the data set listed under Rattus norvegicus [13]; “BLD” in the data set with Rattus norvegicus [10] (BLD = below limit of detection).

Turning to `Cc1cc(=O)n(-c2ccccc2)n1CC(F)(F)F`, the result in the data set with Rattus norvegicus [11] and in the data set with Rattus norvegicus [4] was Active. For the same molecule, the Activity entry in the data set with Rattus norvegicus [12] is “BLD”; with Liver microsomes [2] it was below 0.1 nmol; in the data set listed under Cavia porcellus, “Non-toxic”; with Rattus norvegicus [7] (BLD = below limit of detection), “BLD”; in the data set listed under Rattus norvegicus [13] it was “Dose-dependent effect”; with Rattus norvegicus [10] (BLD = below limit of detection), “BLD”.

For the molecule `COc1ccc2c(c1)c(CC(=O)O)c(C)n2C(=O)c1ccc(Cl)cc1`, the outcome in the data set with Rattus norvegicus [14] was Active.

Regarding `Cc1cccc(Nc2ccccc2C(=O)O)c1C`, the result with Rattus norvegicus [3] was Active.

With `Cc1cc(=O)n(-c2ccccc2)n1-c1ccccc1`, the outcome in the data set with Rattus norvegicus [11] and in the data set on Rattus norvegicus [4] was Active. In addition, the Activity entry is “BLD” in the data set with Rattus norvegicus [12]; below 0.1 nmol in the data set with Liver microsomes [2]; “Non-toxic” in the data set filed under Cavia porcellus; “BLD” in the data set on Rattus norvegicus [7] (BLD = below limit of detection); “Dose-dependent effect” in the data set filed under Rattus norvegicus [13]; “BLD” in the data set on Rattus norvegicus [10] (BLD = below limit of detection).
